In the library only some 2.6% were active in any assay of this set; here they are far more common.
HSV replic up – enhancers of HSV replication in host cells, fold increase, host cell viability; maximum fold increase; 220,000 tested, 0.005% active; HSV replication augmentation in cells; in the data active means maximum fold increase above about 1.5; inconclusive means no clear call, values can overlap the other calls; tested in PC3 cells
HSF1 inh – HSF1 inhibitors in luciferase reporter cells, primary screen, cell-based, NIH3T3, luminescence | NIH3T3-HGL HSE-luciferase, MG132-induced, luminescence 8 h; stronger effect = lower value | activity change, negative = inhibition, % at 7.5 µM (by protocol) | 300,000 tested, 0.77% active | AID 2098, 2009;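 active means more than half of replicate wells show activity change below -50%, luminescence cut by over half; inconclusive means some wells, but at most half, below -50%; inactive means no replicate well below -50%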;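 further: luciferase reports HSF-1 transcriptional activity via heat shock element; 0% = median of DMSO wells and -100% = zero luminescence signal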
Mdm2 ligase inh – MDM2-luciferase reporter signal enhancers, primary screen, MDM2 E3 ligase inhibitor project, cell-based, luminescence, 1536-well | E3 ubiquitin-protein ligase Mdm2 (Homo sapiens), Q00987 | cell-based MDM2 ubiquitination luciferase reporter, 2 h; 0 = plate control, 100 = twice control, blank-subtracted | signal enhancement, % at 5 µM | 210,000 tested, 0.11% active | AID 1230, 2008;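 active means signal enhancement of 30% or more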;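 further: luminescence tracks abundance of the self-degrading MDM2-luciferase fusion protein; higher signal means inhibition of MDM2 E3 ligase activity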
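Test system: stable mammalian line carrying autodegrading MDM2–luciferase fusion reporter; quantity: 2000 cells in each well; times: 4 h cell settling then 2 h compound exposure, 37 °C; detection: luminescence with SteadyLite reagent, 15 min at room temperature; evaluation: percent signal gain over controls, blank-subtracted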
Hsp70 activator – Hsp70 transcriptional activators, primary screen, cell-based, HeLa, Hsp70 promoter luciferase, luminescence, 10 µM | HeLa Hsp70 promoter luciferase reporter; scaled: vehicle 0, proteasome-inhibitor control 100% | activation, % at 10 µM | 200,000 tested, 0.04% active;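 active means activation above the mean across all tested compounds plus 3 SD, cutoff set per campaign, cut at about 5.5% in these data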;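 further: 100% = MG132 at 30 µM as the positive control and 0% = DMSO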
HSF-1 act – HSF-1 activators, primary screen, NIH3T3-HGL cells, MG132 stress, luminescence, single point. 300,000 tested, 1.7% active. activation, % at 9 µM. NIH3T3-HGL HSF-1 luciferase reporter, 8 h; 100% = twice DMSO control signal;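 active means mean replicate activation of at least 50% with a set share of replicates each reaching 50%; inconclusive means only one of those two conditions met; inactive means mean below 50% and too few replicates reaching it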;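 further: 0% = median of the neutral control wells and 100% = twice that signal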
Rad51 HR inh – human RAD51 strand exchange inhibitors, primary screen, biochemical, fluorescence; DNA repair protein RAD51 homolog 1 (Homo sapiens), Q06609; hRad51 DNA strand exchange, fluorescence dequenching; inhibition, % at 10 µM; 200,000 tested, 0.085% active; AID 1385, 2008;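 active means inhibition above 40% at the single screening dose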;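 further: 0% = DMSO control wells and 100% = blanks with heterologous ssDNA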
Target sequence (Q06609 whole entry, looked up): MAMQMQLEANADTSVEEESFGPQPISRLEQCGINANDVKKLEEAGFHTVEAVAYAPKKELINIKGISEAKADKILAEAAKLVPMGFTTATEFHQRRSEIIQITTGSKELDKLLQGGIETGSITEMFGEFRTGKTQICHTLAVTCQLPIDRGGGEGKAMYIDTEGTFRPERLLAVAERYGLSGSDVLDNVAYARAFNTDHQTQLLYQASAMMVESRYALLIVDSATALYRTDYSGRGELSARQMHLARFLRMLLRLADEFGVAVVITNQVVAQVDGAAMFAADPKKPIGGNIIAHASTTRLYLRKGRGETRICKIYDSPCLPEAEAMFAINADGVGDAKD
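Test system: preformed human Rad51 ssDNA filaments. Compound dosing: single dose, 10 µM final compound. Incubation: filaments 15 min 37 °C, then compound 30 min. Technique: FRET fluorescence dequenching, excitation 485 nm, emission 520 nm. Read-out basis: percent inhibition from fluorescence, normalised to plate control and blank means. Benchmarks: plate controls and plate blanks.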
An asterisk follows results filed as active; i = inactive; ? = inconclusive; nt = no result shown.

SMILES | HSV replic up | HSF1 inh | Mdm2 ligase inh | Hsp70 activator | HSF-1 act | Rad51 HR inh
CCc1ccc(NC(=S)Nc2ccc(S(=O)(=O)Nc3ncccn3)cc2)cc1 | i | -55.6* | -1.9 | 0.2 | -50.6 | -3.9
COCCn1c(SCC(=O)NCC2CCCO2)nc2c(c1=O)SCC2 (configuration not stated) | nt | -3.3 | nt | nt | 1.3 | nt
COc1cccc(/C=N/NC(=O)NC23CC4CC(CC(C4)C2)C3)c1O | nt | 15.3 | nt | nt | 11.2 | nt
O=S(=O)(Nc1ncccn1)c1ccc(NC(=S)Nc2ccc(Cl)cc2)cc1 | i | 20.2 | -13.4 | nt | 55.7* | -33.9
Cc1ccsc1C(C(=O)NC(C)(C)C)N(C(=O)c1csnn1)c1ccccc1 (configuration not stated) | i | 9.9 | -10.2 | 0.4 | 21.3 | 5.3
COc1c(Br)cc(Br)cc1C(=O)O | i | 86.9 | -18.6 | -0.4 | 112.5* | -3.0
CS(=O)(=O)c1nc(-c2ccccc2)cc(-c2ccccc2)c1C#N | i | 159.4 | -0.8 | -0.2 | 166.7* | 0.0
O=C(Cc1ccc(-n2c(=O)c3ccccc3n(Cc3ccccc3Cl)c2=O)cc1)NCC1CCCO1 (configuration not stated) | i | 17.8 | 30.4* | -0.3 | 45.9 | -1.7
Oc1ccc2ccccc2c1CN1CCCC1 | i | -0.7 | 0.9 | -0.3 | -9.0 | -5.5
O=C(Nc1ccc(NC(=O)c2cccs2)c(Cl)c1)c1cccs1 | nt | 30.0 | nt | nt | 69.3* | nt
COc1ccc(OCc2cc(-c3ccc(Cl)cc3)no2)cc1 | i | -20.9 | -0.6 | -0.2 | -39.7 | -4.3
O=C(O)c1ccccc1C(=O)NCc1ccc2c(c1)OCO2 | nt | 2.5 | nt | nt | 17.2 | nt
Cc1ccsc1/C=N/Nc1nc2ccccc2[nH]1 | i | i | -13.6 | 0.3 | 802.9* | -3.6
COc1ccccc1N(CC(O)CN1CCC(C)CC1)S(=O)(=O)c1ccccc1 (configuration not stated) | nt | 11.4 | nt | nt | 56.7* | nt
Cc1ccc(CN2CCN(Cc3cccc(OCCO)c3)CC2CCO)o1 (configuration not stated) | i | -86.2* | -5.1 | -0.1 | -88.5 | -6.4
CCCCN=Cc1c(C)[nH]n(-c2ccccc2)c1=S | i | -7.6 | -4.3 | -0.1 | -1.0 | 28.3
c1ccc(Nc2c(-c3ccco3)nc3ccccn23)cc1 | i | 43.8 | -14.2 | -0.2 | 80.5* | -1.3
Cc1csc(NC(=O)CSc2nc(=O)[nH]c3c2CCCC3)n1 | nt | 18.2 | nt | nt | 3.2 | nt
COc1ccc(CNc2nc3ccccc3n2C(C)C)c(O)c1 | nt | 6.9 | nt | nt | -9.2 | nt
Cc1cc(OCC(=O)NC2CC(C)(C)NC(C)(C)C2)c2c(C)c(C)c(=O)oc2c1 | nt | -2.1 | nt | nt | -7.9 | nt
CC(C)N(C(=O)COC(=O)c1ccccc1C(=O)c1ccc(Cl)c([N+](=O)[O-])c1)C(C)C | i | 73.8 | -8.6 | -0.3 | 90.7* | 4.7
CCS(=O)(=O)c1ccc(N=Nc2ccc(O)c3ncccc23)c(OC)c1 | i | -59.9* | -5.5 | -0.5 | -56.8 | 0.1
CC1(C)CC(=O)C2=C(C1)Nc1ccccc1NC2c1ccc(F)cc1 (configuration not stated) | nt | -1.7 | nt | nt | -1.3 | nt
O=C(COc1ccc(Br)cc1Cl)NC(=S)Nc1ccccn1 | nt | -39.9 | nt | nt | -48.8 | nt
CCOC(=O)COc1c(/C=N\O)cc(Cl)cc1OC | i | 17.3 | -29.1 | -0.2 | 19.4 | 2.7
SMILES | HSV replic up | HSF1 inh | Mdm2 ligase inh | Hsp70 activator | HSF-1 act | Rad51 HR inh
O=C(c1cn(-c2ccccc2)nc1-c1cccs1)N1CCN(c2ccccc2)CC1 | i | 4.0 | 3.2 | -0.2 | 27.0 | 1.8
Cc1ccccc1CN1CCN(C(=O)CC(C)C)CC1 | nt | -85.9* | nt | nt | -88.4 | nt
Cc1ccc(OCC(=O)NC(=S)Nc2ccccn2)c(Br)c1 | nt | -62.8* | nt | nt | -65.7 | nt
Cc1ccc(C(=O)NC(=C(Cl)Cl)S(=O)(=O)c2ccc(Cl)cc2)cc1 | i | 126.5 | -11.8 | 0.4 | 185.1* | -2.3
CC(C)c1ccc(C2CC(c3ccc(Br)cc3)=NN2C(N)=S)cc1 (configuration not stated) | i | 48.4 | 6.6 | -0.4 | 73.7* | -18.7
OC(CNCCc1ccc(C(F)(F)F)cc1)COC(c1ccccc1)c1ccccc1 (configuration not stated) | nt | 11.4 | nt | nt | 33.5 | nt

Bioassay records: PubChem BioAssay, several laboratories
